The assay addresses T1, Interleukin-2 (Mus musculus, UniProt P04351).
T1 sequence (P04351 whole entry): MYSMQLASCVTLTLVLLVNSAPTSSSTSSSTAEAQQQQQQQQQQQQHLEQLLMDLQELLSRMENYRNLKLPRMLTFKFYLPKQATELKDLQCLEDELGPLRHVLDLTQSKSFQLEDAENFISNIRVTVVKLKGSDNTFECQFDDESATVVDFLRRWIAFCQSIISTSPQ
Description: The compound was evaluated in vitro for the immunosuppressive activity in interleukin-2 by interleukin-2 reporter gene assay (IL2-RGA). The method, boiled down:
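Cellular immunosuppression read in the mouse mixed lymphocyte reaction or the interleukin-2 reporter gene assay. The IC50 in nM is the mean of three independent experiments.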
A general note: In a reporter assay the amount or activity of a reporter protein is the signal.

Turning to `C/C=C/C[C@@H](C)[C@@H](O)[C@H]1C(=O)N[C@@H](CCC)C(=O)N(C)CC(=O)N(C)[C@@H](CC(C)C)C(=O)N[C@@H](C(C)C)C(=O)N(C)[C@@H](CC(C)C)C(=O)N[C@@H](C)C(=O)N[C@H](C)C(=O)N(C)[C@@H](CC(C)C)C(=O)N(C)[C@@H](CC(C)C)C(=O)N(C)[C@@H](C(C)C)C(=O)N1C` [GECLOSPORIN], the IC50 – broadly, the point on the concentration scale where inhibition reaches its midpoint – is 13 nM.

For the molecule `C/C=C/C[C@@H](C)[C@@H](O)[C@@H]1C(=O)N[C@H](CCCO)C(=O)N(C)CC(=O)N(C)[C@H](CC(C)C)C(=O)N[C@H](C(C)C)C(=O)N(C)[C@H](CC(C)C)C(=O)N[C@H](C)C(=O)N[C@@H](C)C(=O)N(C)[C@H](CC(C)C)C(=O)N(C)[C@H](CC(C)C)C(=O)N(C)[C@H](C(C)C)C(=O)N1C` [33-(1-Hydroxy-2-methyl-hex-4-enyl)-30-(3-hydroxy-propyl)-6,9,18,24-tetraisobutyl-3,21-diisopropyl-1,4,7,10,12,15,19,25,28-nonamethyl-1,4,7,10,13,16,19,22,25,28,31undecaaza-cyclotritriacontan-2,5,8,11,14,17,20,23,26,29,32-undecaone], the midpoint of inhibition, the IC50, lay at 70 nM.

For the origin of these results see BindingDB's records for doi:10.1021/jm00017a020 (Sandoz Pharma, 1995).
